# Source: PubChem BioAssay
# T cruzi growth-1 = blocks T. cruzi growth in NIH3T3 culture; 77,000 compounds, 5.9% hits; T. cruzi beta-gal in NIH3T3, GalScreen luminescence, 90 h; inhibition, % at 8.34 µM;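 active means mean inhibition above about 93%, with at least 55% of replicates each passing it, limit read from the data, passing the limit was not always enough; inconclusive means only one of those two conditions holds; inactive means neither condition holds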
# GASC1 inh = KDM4C (human) demethylase inhibition | Q9H3R0 | GST-KDM4C 2-372, H3K9me3 peptide, LANCE TR-FRET | inhibition, % at 12.5 µM | 96,000 compounds, 0.15% hits | AID 720574;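 active means mean replicate inhibition above about 25%, with at least 55% of replicates also reaching it, limit read from the data, passing the limit was not always enough; inconclusive means only one of those two conditions met; inactive means neither condition met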
# Target sequence (Q9H3R0 2-372 limits assumed): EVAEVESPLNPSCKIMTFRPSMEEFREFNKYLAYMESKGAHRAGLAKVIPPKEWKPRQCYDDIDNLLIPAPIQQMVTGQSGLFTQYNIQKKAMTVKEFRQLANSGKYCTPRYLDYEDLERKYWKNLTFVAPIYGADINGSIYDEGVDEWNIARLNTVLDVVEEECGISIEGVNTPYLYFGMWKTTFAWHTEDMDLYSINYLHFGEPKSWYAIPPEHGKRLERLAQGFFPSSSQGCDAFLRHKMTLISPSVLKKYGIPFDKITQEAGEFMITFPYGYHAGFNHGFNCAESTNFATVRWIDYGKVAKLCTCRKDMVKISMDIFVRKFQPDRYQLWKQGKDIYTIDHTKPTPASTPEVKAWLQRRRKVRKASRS
#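 Assay system: GST-GASC-1 enzyme fragment 2-372 | Amount: 10 nM enzyme | Medium: HEPES buffer, pH 7.5, plus ascorbate | Reagent: H3K9me3 peptide substrate, Fe(II), 2-oxoglutarate | Doses: Single-point compound screen | Incubation: 30 min demethylation and 1 h detection at room temperature | Measured by: LANCE TR-FRET, excitation 340 nm, emissions 618 and 671 nm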
# Pf Dd2 growth = blocks growth of Plasmodium falciparum Dd2 parasites | AID 1159554 | 94,000 compounds, 2.3% hits | activity change, % at 10 µM | P. falciparum Dd2 growth, SYBR Green, 72 h; stronger effect = lower value; in the data active means activity change below about -80%; inconclusive means no clear call, values can overlap the other calls
# IDH1 R132H inh = IDH1 R132H (human) inhibition | 70,000 compounds, 0.18% hits | IDH1 R132H reductase, diaphorase/resazurin fluorescence, 60 min | inhibition, % at 10 µM | O75874; in the data active means inhibition above about 34%; inconclusive means no clear call, values can overlap the other calls; inactive means below about 11%;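 further: 0% = DMSO and 100% = no enzyme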
# T cruzi growth-2 = Trypanosoma cruzi proliferation inhibition; inhibition, % at 8.35 µM; T. cruzi beta-gal in NIH3T3, GalScreen luminescence, 90 h; AID 651739; shares compounds with T cruzi growth-1; 5,600 compounds, 72% hits;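 active means mean replicate inhibition above about 95% and at least 55% of replicates individually reaching it, limit read from the data; inconclusive means only one of the two criteria is met; inactive means neither criterion is met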
# T cruzi growth-3 = inhibitors of T. cruzi proliferation | 5,600 compounds, 21% hits | AID 651740 | shares compounds with T cruzi growth-1 | inhibition, % at 2.09 µM | T. cruzi beta-gal in NIH3T3, GalScreen luminescence, 90 h;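 active means mean inhibition above about 95%, with at least 55% of replicates also reaching it, limit read from the data; inconclusive means meets just one of the two conditions; inactive means meets neither condition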;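 further: plate controls were neutral control median for no effect and positive control median for full effect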
# NIH3T3 tox = NIH/3T3 (mouse) viability loss; shares compounds with T cruzi growth-1; NIH/3T3 viability, CellTiter-Glo ATP luminescence, 90 h; cytotoxicity (signal decrease), % at 8.35 µM; 5,600 compounds, 14% hits;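 active means mean signal decrease across replicates above about 35% based on untreated-well scatter, with enough replicates individually passing, limit read from the data; inconclusive means no rule stated though some were filed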;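 further: 0% = median of neutral control wells and 100% = median of positive control wells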
# 3T3 cytotox 2 = kills mouse NIH/3T3 fibroblasts; shares compounds with T cruzi growth-1; NIH/3T3 viability, CellTiter-Glo ATP luminescence, 90 h; inhibition, % at 24.9 µM; 5,600 compounds, 56% hits;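 active means mean loss of cell viability signal at or above a set limit, and enough replicates individually reaching it; inconclusive means meets only the mean limit or only the replicate share; inactive means meets neither condition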;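 further: 0% = median of neutral control wells and 100% = median of positive control wells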
# Starred values were filed as active, the others as inactive; ? = inconclusive; · = no result shown; + = active, no number. The list is not random: actives were taken first. Their share in the collection is about 5.9%.
SMILES,T cruzi growth-1,GASC1 inh,Pf Dd2 growth,IDH1 R132H inh,T cruzi growth-2,T cruzi growth-3,NIH3T3 tox,3T3 cytotox 2
O=C(CCc1nc(-c2ccc(Cl)cc2)no1)N1CCOCC1,·,·,·,1,·,·,·,·
O=S(=O)(c1ccccc1)N1CCCCN2[C@@H](CO)[C@@H](c3ccc(-c4ccccc4)cc3)[C@@H]2C1,81,1,-44,·,·,·,·,·
Cc1ccccc1-c1noc(CCC(=O)Nc2ccc(Cl)cc2)n1,·,·,·,0,·,·,·,·
C[C@@H]1CCCCO[C@H](CN(C)C(=O)Nc2ccc(F)cc2)[C@@H](C)CN([C@H](C)CO)C(=O)c2cc(NC(=O)Nc3ccc(C(F)(F)F)cc3)ccc2O1,?,0,-7,·,105*,101*,16,24
COCC#Cc1ccc([C@H]2[C@@H](CO)N3CCCCN(S(=O)(=O)c4ccccc4C)C[C@@H]23)cc1,86,-2,-41,·,·,·,·,·
O=C(CSc1nnc(-c2ccc(Br)cc2)o1)Nc1cc(C(F)(F)F)ccc1Cl,·,·,·,0,·,·,·,·
C[C@@H]1CN([C@@H](C)CO)S(=O)(=O)c2ccc(C#CCN(C)C)cc2O[C@H]1CN(C)C(=O)C1CCC1,104*,2,-14,·,108*,99*,-18,11
C[C@@H]1CCCCO[C@@H](CN(C)C(=O)Nc2ccccc2)[C@H](C)CN([C@@H](C)CO)C(=O)c2cc(NC(=O)Cc3ccccc3)ccc2O1,-28,-1,-26,1,·,·,·,·
CS(=O)(=O)N(CC(=O)Nc1cc(Cl)ccc1Oc1ccccc1)c1ccccc1Br,·,·,·,0,·,·,·,·
O=C(C[C@H]1CC[C@H]2[C@@H](COC[C@H](O)CN2C(=O)Nc2ccc(Cl)c(Cl)c2)O1)NCc1ccc(Cl)c(Cl)c1,97*,0,-12,·,85,64,41*,105*
Cc1cccc(-c2ccc([C@H]3[C@H]4CN(Cc5cncnc5)CCCCN4[C@H]3CO)cc2)c1,68,2,4,·,·,·,·,·
Cc1ccccc1S(=O)(=O)N1[C@@H](C#N)[C@H](c2ccc(C#CC3CCCC3)cc2)[C@@H]1CO,·,-3,-55,·,·,·,·,·
C[C@@H]1CN([C@@H](C)CO)S(=O)(=O)c2ccc(C#CC3CC3)cc2O[C@H]1CN(C)C(=O)C1CCCCC1,?,-2,-43,·,105*,81,38*,29*
O=C1c2cccc3cccc(c23)N1Cc1ccc(F)cc1Cl,·,·,·,-1,·,·,·,·
C[C@@H]1CN([C@@H](C)CO)C(=O)c2cc(NC(=O)NC3CCCCC3)ccc2O[C@@H](C)CCCCO[C@@H]1CN(C)Cc1ccncc1,87,1,-5,0,·,·,·,·
CN(C)C(=O)[C@@H]1[C@@H](CO)[C@@H]2Cn3c(ccc(C4=CCCCC4)c3=O)[C@@H]2N1Cc1ccccn1,+,1,·,·,-5,6,3,39*
C[C@H]1CN([C@@H](C)CO)C(=O)c2cc(Br)cnc2O[C@@H]1CN(C)C(=O)Nc1ccc(C(F)(F)F)cc1,102*,0,-9,·,108*,59,-10,54*
C[C@@H]1CCCCO[C@H](CN(C)C(=O)Nc2ccccc2)[C@H](C)CN([C@H](C)CO)C(=O)c2cc(NC(=O)Nc3ccc(F)cc3)ccc2O1,102*,-2,-85*,·,104*,108*,-5,-26
COc1ccc(NC(=O)Nc2ccc3c(c2)C(=O)N([C@@H](C)CO)C[C@H](C)[C@H](CN(C)S(=O)(=O)c2ccc(C)cc2)OCCCC[C@H](C)O3)cc1,104*,3,-74,0,111*,68,-9,-7
COc1ccccc1NC(=O)N1CCCCN2[C@@H](CO)[C@H](c3ccc(C#Cc4ccccc4)cc3)[C@@H]2C1,112*,-3,?,·,92,108*,118*,104*
COc1ccccc1N(CC(=O)N(C)C)S(=O)(=O)c1ccc(C)cc1,·,·,·,0,·,·,·,·
Cc1ccc(-c2ccc3c(c2)O[C@@H](CN(C)Cc2ccccc2)[C@H](C)CN([C@@H](C)CO)S3(=O)=O)cc1,116*,3,-54,3,99*,104*,37*,104*
COc1ccc(NC(=O)N2CCCCN3[C@H](CO)[C@@H](c4ccc(C5=CCCCC5)cc4)[C@H]3C2)cc1,117*,3,-35,·,105*,90,29,105*
COc1ccc(S(=O)(=O)N(C)C[C@H]2OCCCC[C@@H](C)Oc3ccc(NC(=O)C4CCCCC4)cc3C(=O)N([C@@H](C)CO)C[C@H]2C)cc1,57,1,-59,-3,·,·,·,·
O=C(O)CCCCCC(=O)N/N=C/c1ccc(F)cc1,·,·,·,0,·,·,·,·
SMILES,T cruzi growth-1,GASC1 inh,Pf Dd2 growth,IDH1 R132H inh,T cruzi growth-2,T cruzi growth-3,NIH3T3 tox,3T3 cytotox 2
C[C@H]1CN([C@@H](C)CO)S(=O)(=O)c2ccc(-c3ccncc3)cc2O[C@H]1CN(C)C(=O)Nc1ccc(F)cc1,92,0,-25,1,·,·,·,·
CC(C)CC#Cc1ccc2c(c1)O[C@@H](CN(C)C(=O)c1ccccc1F)[C@H](C)CN([C@@H](C)CO)S2(=O)=O,105*,-2,-82*,0,106*,106*,?,106*
CO[C@H]1CN(C)C(=O)c2ccc(NC(=O)c3nc4ccccc4s3)cc2OC[C@@H](C)N(Cc2cccnc2)C[C@H]1C,?,4,-49,·,105*,88,11,59*
COc1ccc(-c2ccc3c(c2)[C@@H]2[C@@H](CCN2S(=O)(=O)C2=NC(C)C=N2)[C@H](CO)N3C)cc1 (stereo partly specified),93,2,-13,·,·,·,·,·
CNC[C@@H]1OCCCC[C@@H](C)Oc2ccc(NC(=O)Nc3ccc4c(c3)OCO4)cc2C(=O)N([C@H](C)CO)C[C@@H]1C,95*,1,25,·,18,3,9,18
O=S(=O)(c1ccc(F)cc1)N1CCCCN2[C@H](C1)[C@H](c1ccc(C#CC3CCCC3)cc1)[C@@H]2CO,116*,·,6,·,97*,87,27,54*
O=C(Cn1ccc([N+](=O)[O-])n1)N1CCOCC1,·,·,·,0,·,·,·,·
O=C(C[C@@H]1CC[C@@H]2[C@H](COC[C@@H](O)CN2Cc2cc(F)ccc2F)O1)N[C@H]1CCN(Cc2ccccc2)C1,95,0,-28,·,·,·,·,·
CN(C)CC#Cc1ccc([C@@H]2[C@H](CO)N3CCCCN(C(=O)Nc4cc(F)ccc4F)C[C@@H]23)cc1,?,4,-39,·,93,73,9,98*
C[C@@H]1CN([C@@H](C)CO)S(=O)(=O)c2ccc(C3=CCCCC3)cc2O[C@@H]1CN(C)Cc1ccccc1,122*,0,-71,-1,100*,117*,27,106*
